ChEMBL document CHEMBL2177011, “Discovery, synthesis, and biological evaluation of orally active pyrrolidone derivatives as novel inhibitors of p53-MDM2 protein-protein interaction” (J Med Chem, 2012)

Tests used:
SAOS-2 = experiment: Antiproliferative activity against p53 deficient human Saos2 cells after 72 hrs by MTT assay; format: functional, cell-based; settings: SAOS-2, 72 h
Summary of the method: (§1)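 Cells seeded at 5−6 × 10⁴ per well and cultured 24 h, then exposed in triplicate wells to a range of compound concentrations for 72 h, with 0.1% DMSO as control. MTT (5 mg/mL solution) was added for 4 h at 37 °C, formazan dissolved in DMSO, absorbance read at 570 nm. Drug-free wells served as blanks; IC50 calculated.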

A549 [1] = experiment: Induction of apoptosis in human A549 cells expressing wild type p53 at 20 uM after 48 hrs using annexin V-FITC staining by flow cytometry assay; format: functional
Summary of the method: (§2)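 A549 cells (5 × 10⁵ cells/mL) were seeded in six-well plates and treated at 5−20 μM for 48 h. Cells were harvested by trypsinization, washed twice in cold PBS and resuspended in binding buffer. They were stained with annexin V-FITC for 15 min at room temperature, then with PI for 15 min in the dark, and analyzed by flow cytometry; n = 3.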

U2OS = experiment: Antiproliferative activity against human U2OS cells expressing wild type p53 after 72 hrs by MTT assay; format: functional, cell-based; settings: Homo sapiens, U2OS, 72 h; read-out: IC50; summary of the method: as §1
A549 [2] = experiment: Induction of apoptosis in human A549 cells expressing wild type p53 at 5 uM after 48 hrs using annexin V-FITC staining by flow cytometry assay; format: functional; summary of the method: as §2
A549 [3] = experiment: Induction of apoptosis in human A549 cells expressing wild type p53 at 10 uM after 48 hrs using annexin V-FITC staining by flow cytometry assay; format: functional; summary of the method: as §2
A549 [4] = experiment: Induction of apoptosis in human A549 cells expressing wild type p53 after 48 hrs using annexin V-FITC staining by flow cytometry assay; format: functional, cell-based; summary of the method: as §2
Mus musculus [5] = experiment: Toxicity in nude BALB/C mouse assessed as mortality at 200 mg/kg, po qd for 14 days; format: organism-based; set-up: dose 200 mg/kg, route oral; settings: in vivo, 336 h
Summary of the method: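 Male BALB/C nude mice (18−20 g) carried subcutaneous A549 implants in the right axilla. Dosing began once tumors reached 100−300 mm³, 13 days after implantation. Animals were randomized into groups of 6 per treatment and 10 controls, then given 200 mg/kg by gavage once daily for 14 consecutive days. Body weight was recorded every 4 days. Mice were sacrificed on day 29 or 33.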

A549 [6] = experiment: Antitumor activity against human A549 cells expressing wild type p53 xenografted in nude BALB/C mouse assessed as inhibition of tumor growth at 300 mg/kg, po qd for 14 days; format: functional; settings: A549, 336 h, read-out: TGI
Summary of the method: (§3)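 Male BALB/C nude mice (18−20 g) had A549 cells implanted subcutaneously in the right axilla. Dosing started on day 13, when tumors reached 100−300 mm³. Mice were randomized (6 per treatment group, 10 controls) and dosed by gavage once daily for 14 days. Caliper tumor volume (TV = 1/2 × a × b²) was taken every 4 days; relative tumor volume was used. Mice were sacrificed on day 29 or 33.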

A549 [7] = experiment: Antiproliferative activity against human A549 cells expressing wild type p53 after 72 hrs by MTT assay; format: functional, cell-based; settings: Homo sapiens, A549, 72 h; read-out: IC50; summary of the method: as §1
A549 [8] = experiment: Antitumor activity against human A549 cells expressing wild type p53 xenografted in nude BALB/C mouse assessed as inhibition of tumor growth at 200 mg/kg, po qd for 14 days; format: functional; settings: A549, 336 h, read-out: TGI; summary of the method: as §3
[9] = target: Tumour suppressor protein p53/Mdm4 (Homo sapiens, UniProt P04637+O15151); experiment: Inhibition of p53-MDMX interaction after 1 hr by fluorescence polarization assay; format: protein assay
NCI-H1299 = experiment: Antiproliferative activity against p53 deficient human NCI-H1299 cells after 72 hrs by MTT assay; format: functional, cell-based; settings: NCI-H1299, 72 h; summary of the method: as §1
Mus musculus [10] = experiment: Toxicity in human A549 cells expressing wild type p53 xenografted nude BALB/C mouse assessed as reduction of body weight at 300 mg/kg, po qd for 14 days; format: organism-based; set-up: dose 300 mg/kg, route oral; settings: in vivo, 336 h
Summary of the method: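 Subcutaneous A549 xenografts (right axilla) in male BALB/C nude mice (18−20 g). From day 13 (tumors 100−300 mm³), the compound was given by gavage once daily for 14 days (6 animals per group; vehicle control group). Body weight was recorded every 4 days during treatment.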

Chain of Tumour suppressor protein p53/Mdm4 (P04637 whole entry): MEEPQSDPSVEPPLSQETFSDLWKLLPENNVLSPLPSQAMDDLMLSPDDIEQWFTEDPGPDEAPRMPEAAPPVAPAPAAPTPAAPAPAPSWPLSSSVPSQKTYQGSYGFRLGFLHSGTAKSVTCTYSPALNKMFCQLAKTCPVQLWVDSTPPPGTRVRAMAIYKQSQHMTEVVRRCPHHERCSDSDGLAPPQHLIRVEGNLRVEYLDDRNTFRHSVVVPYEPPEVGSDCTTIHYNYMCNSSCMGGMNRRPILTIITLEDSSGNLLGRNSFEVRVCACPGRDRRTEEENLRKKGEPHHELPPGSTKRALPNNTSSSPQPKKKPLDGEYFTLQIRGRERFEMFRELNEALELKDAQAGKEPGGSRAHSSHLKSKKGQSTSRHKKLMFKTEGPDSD
Chain of Tumour suppressor protein p53/Mdm4 (O15151 whole entry): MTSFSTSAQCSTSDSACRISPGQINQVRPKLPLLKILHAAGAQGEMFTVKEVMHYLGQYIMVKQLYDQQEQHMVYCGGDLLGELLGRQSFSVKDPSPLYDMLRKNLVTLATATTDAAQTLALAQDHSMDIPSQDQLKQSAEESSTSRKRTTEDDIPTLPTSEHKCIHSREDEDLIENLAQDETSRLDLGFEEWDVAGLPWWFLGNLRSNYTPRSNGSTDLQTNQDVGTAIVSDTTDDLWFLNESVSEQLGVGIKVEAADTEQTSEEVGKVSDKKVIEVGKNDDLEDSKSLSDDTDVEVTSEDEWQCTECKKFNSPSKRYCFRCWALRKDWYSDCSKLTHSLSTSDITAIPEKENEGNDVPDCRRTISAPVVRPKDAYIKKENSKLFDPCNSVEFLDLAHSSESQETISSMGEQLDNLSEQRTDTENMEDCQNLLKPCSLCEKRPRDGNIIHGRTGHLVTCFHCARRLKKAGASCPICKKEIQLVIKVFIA

Compound	IC50 (SAOS-2)	Activity (A549 [1])	IC50 (U2OS)	Activity (A549 [2])	Activity (A549 [3])	Activity (A549 [4])	Activity (Mus musculus [5])	inhibition in vivo at 300 mg/kg (A549 [6])	IC50 (A549 [7])	inhibition in vivo at 200 mg/kg (A549 [8])	Ki [9]	IC50 (NCI-H1299)	Activity (Mus musculus [10])
COc1ccc(C2=N[C@@H](c3ccc(Cl)cc3)[C@@H](c3ccc(Cl)cc3)N2C(=O)N2CCNC(=O)C2)c(OC(C)C)c1 [NUTLIN-3]	31.6 µM	15.49%	14.3 µM	0.9%	6.46%	Dose-dependent effect	–	–	–	–	–	–	–
C[C@@H](NC1=C(C(=O)c2ccccc2)[C@@H](c2ccc(Br)cc2)N(CCCn2ccnc2)C1=O)c1ccccc1	27.4 µM	17.85%	28.1 µM	0.63%	4.02%	Dose-dependent effect	Non-toxic	52.5%	1.97 µM	40%	Not Active	14.4 µM	Non-toxic
